According to paper PMC6681659 (Bioorganic & medicinal chemistry letters, 2018):

Experiments:
Kif15-N700 [1] = target: T1, Kif15-N700 (Homo sapiens, UniProt Q9NS87); assay: MT gliding assay with Kif15-N700; format: biochemical; settings: for Kif15 MT gliding inhibition (SAR, in words): 750 nM; for effect on Kif15-driven MT gliding at a single concentration: GW108X 10 μM for 1 minute, Kif15-IN-1 1.72 μM; for reversibility of Kif15 inhibition in MT gliding assay: wash out experiment
T1 sequence (Q9NS87 1-700 limits assumed): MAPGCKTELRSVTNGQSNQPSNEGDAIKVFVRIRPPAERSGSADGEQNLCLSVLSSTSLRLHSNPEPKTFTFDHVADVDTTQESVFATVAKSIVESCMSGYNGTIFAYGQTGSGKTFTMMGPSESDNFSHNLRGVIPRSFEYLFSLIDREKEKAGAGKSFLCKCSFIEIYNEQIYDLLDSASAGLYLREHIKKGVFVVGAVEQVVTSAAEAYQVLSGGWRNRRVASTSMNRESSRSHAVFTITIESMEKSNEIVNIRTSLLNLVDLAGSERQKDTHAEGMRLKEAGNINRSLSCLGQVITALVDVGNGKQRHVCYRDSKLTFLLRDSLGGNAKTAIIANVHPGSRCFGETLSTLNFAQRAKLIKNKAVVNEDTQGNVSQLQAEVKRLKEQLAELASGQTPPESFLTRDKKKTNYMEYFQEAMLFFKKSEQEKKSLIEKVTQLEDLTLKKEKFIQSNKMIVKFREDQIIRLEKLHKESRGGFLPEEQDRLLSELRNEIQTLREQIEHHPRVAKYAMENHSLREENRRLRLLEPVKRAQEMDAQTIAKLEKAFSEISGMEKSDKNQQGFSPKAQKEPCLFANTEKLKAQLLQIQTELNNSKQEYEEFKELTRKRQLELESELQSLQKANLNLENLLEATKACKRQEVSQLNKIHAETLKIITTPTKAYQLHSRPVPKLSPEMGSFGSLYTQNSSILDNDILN
Procedure, shortened: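 Motility assay in which Kif15-N700 glides fluorescent MTs, scored by gliding velocity. The SAR screen used 750 nM test compound in triplicate (some in duplicate), with n ≥ 30 measurements per replicate. Concentration-response series ran 10 to 0.2 μM (12 concentrations) or 30 to 0.1 μM (5 concentrations). For reversibility, gliding was started in DMSO, then 10 μM compound was added for 1 minute, followed by a double wash-out.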

TP53−/− RPE-1 cells = assay: Spindle morphology; format: cell-based; settings: 25 μM
Procedure, shortened: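 TP53−/− RPE-1 cells were exposed to 25 μM test compound or DMSO for 24 h and stained for tubulin, Kif15 and DNA. Pre-anaphase microtubule arrays were scored for bipolarity, in triplicate with at least 100 cells per replicate; spindle lengths were compared with DMSO-treated cells.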

KIRC-1 cells = assay: Spindle monopolarity in K5I-resistant KIRC-1 cells; format: cell-based
Kif15-N700 [2] = target: T1, Kif15-N700; assay: MT-stimulated ATPase activity of Kif15-N700 at varying ATP or MT concentrations; format: biochemical; settings: for mode of inhibition with respect to ATP: Lineweaver-Burk analysis
Kif15 = target: T2, Kif15 (Homo sapiens, UniProt Q9NS87); assay: Kif15 localization and protein level in RPE-1 cells; format: cell-based; settings: 25 μM
T2 sequence (Q9NS87 1-1388): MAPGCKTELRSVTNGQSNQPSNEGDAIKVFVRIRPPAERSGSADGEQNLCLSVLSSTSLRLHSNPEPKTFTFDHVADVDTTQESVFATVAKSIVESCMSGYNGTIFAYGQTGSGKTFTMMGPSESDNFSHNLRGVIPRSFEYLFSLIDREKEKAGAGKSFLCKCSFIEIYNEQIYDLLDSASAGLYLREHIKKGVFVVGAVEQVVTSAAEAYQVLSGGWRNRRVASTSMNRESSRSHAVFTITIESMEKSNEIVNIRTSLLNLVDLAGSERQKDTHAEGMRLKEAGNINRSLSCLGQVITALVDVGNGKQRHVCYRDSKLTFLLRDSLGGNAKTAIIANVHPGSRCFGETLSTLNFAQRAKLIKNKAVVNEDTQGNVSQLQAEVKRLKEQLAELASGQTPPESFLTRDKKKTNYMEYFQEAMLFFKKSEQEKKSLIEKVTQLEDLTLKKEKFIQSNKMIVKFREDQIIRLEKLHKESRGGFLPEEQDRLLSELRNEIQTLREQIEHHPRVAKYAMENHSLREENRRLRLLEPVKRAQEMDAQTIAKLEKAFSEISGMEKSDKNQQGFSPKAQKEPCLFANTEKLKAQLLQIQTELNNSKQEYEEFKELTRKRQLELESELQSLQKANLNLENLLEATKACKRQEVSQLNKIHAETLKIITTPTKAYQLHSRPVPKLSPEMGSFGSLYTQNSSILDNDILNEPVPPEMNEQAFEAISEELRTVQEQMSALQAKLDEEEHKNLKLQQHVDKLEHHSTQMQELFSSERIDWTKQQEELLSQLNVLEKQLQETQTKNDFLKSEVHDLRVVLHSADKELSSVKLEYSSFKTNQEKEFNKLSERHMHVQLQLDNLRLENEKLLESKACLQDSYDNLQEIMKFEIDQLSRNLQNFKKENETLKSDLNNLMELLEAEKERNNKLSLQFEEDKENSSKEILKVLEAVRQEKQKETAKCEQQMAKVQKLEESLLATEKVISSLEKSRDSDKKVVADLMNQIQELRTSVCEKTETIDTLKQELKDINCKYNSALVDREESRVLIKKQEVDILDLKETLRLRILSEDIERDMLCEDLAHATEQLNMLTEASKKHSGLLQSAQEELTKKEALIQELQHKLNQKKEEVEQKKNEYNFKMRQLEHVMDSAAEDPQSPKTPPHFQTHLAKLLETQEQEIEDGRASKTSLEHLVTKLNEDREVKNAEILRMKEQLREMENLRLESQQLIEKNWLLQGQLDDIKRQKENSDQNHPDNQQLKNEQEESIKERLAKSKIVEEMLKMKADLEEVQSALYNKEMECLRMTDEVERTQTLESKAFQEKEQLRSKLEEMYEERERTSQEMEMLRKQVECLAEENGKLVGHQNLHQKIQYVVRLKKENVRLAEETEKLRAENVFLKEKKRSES
Procedure, shortened: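 TP53−/− RPE-1 cells were exposed to the test compound at 25 μM or to DMSO for 24 h, then immunostained for Kif15, tubulin and DNA. Imaging used max-intensity z-projections or single optical sections. Spindle-bound Kif15 was quantified on metaphase MTs as the ratio of Kif15 to tubulin fluorescence intensity. 25–30 cells were analysed, pooled from triplicate experiments.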

RPE-1 cells = settings: cited from earlier work
[3] = ATP varied, high MT concentration

O=C1Nc2ccc(C(=O)c3ccco3)cc2/C1=C/c1cc(I)c(O)c(I)c1 [Compound 5]
Kif15 MT gliding inhibition (SAR, in words) (Kif15-N700 [1]): not as well tolerated

O=C1Nc2ccc(C(=O)c3ccco3)cc2/C1=C/c1cc(F)c(O)c(Br)c1 [Compound 6]
Kif15 MT gliding inhibition (SAR, in words) (Kif15-N700 [1]): intermediary inhibition

O=C1Nc2ccc(C(=O)c3ccco3)cc2/C1=C/c1cc(Cl)c(O)c(Br)c1 [Compound 7]
Kif15 MT gliding inhibition (SAR, in words) (Kif15-N700 [1]): intermediary inhibition

O=C1Nc2ccc(C(=O)c3ccco3)cc2/C1=C/c1cc(Br)cc(Br)c1 [Compound 8]
Kif15 MT gliding inhibition (SAR, in words) (Kif15-N700 [1]): abolished activity

Cc1cc(/C=C2\C(=O)Nc3ccc(C(=O)c4ccco4)cc32)cc(C)c1O [Compound 9]
Kif15 MT gliding inhibition (SAR, in words) (Kif15-N700 [1]): reduced in activity

COc1c(Br)cc(/C=C2\C(=O)Nc3ccc(C(=O)c4ccco4)cc32)cc1Br [Compound 10]
Kif15 MT gliding inhibition (SAR, in words) (Kif15-N700 [1]): abolished activity

O=C1Nc2ccc(C(=O)c3ccco3)cc2/C1=C/c1cc(Cl)c(O)c(Cl)c1 [GW108X]
effect on Kif15-driven MT gliding at a single concentration (Kif15-N700 [1]): eliminate MT gliding
reversibility of Kif15 inhibition in MT gliding assay (Kif15-N700 [1]): reversible
spindle length (effect in words) (TP53−/− RPE-1 cells): unaffected
dose dependence of block of spindle assembly (KIRC-1 cells): dose-dependent
change in KM^ATP (Kif15-N700 [2]; [3]): no change
change in Vmax (Kif15-N700 [2]; [3]): decrease
mode of inhibition with respect to ATP (Kif15-N700 [2]): not competing with ATP binding
change in KM^MT (Kif15-N700 [2]; MT varied, saturating ATP): increase

CCOC(=O)c1sc(NC(=O)[C@H](C(C)C)n2c(=O)[nH]c3ccccc3c2=O)nc1C [Kif15-IN-1, reference compound]
effect on Kif15-driven MT gliding at a single concentration (Kif15-N700 [1]): abolishes Kif15-driven MT gliding
reversibility of Kif15 inhibition in MT gliding assay (Kif15-N700 [1]): reversible
effect on spindle-bound levels of Kif15 (Kif15): did not reduce
change in KM^ATP (Kif15-N700 [2]; [3]): increase
mode of inhibition with respect to ATP (Kif15-N700 [2]): competes with ATP binding

BRD9876
effect on spindle integrity (RPE-1 cells): does not cause spindle collapse
